# Results from ChEMBL document CHEMBL1123481, “Structure-activity relationships of (arylalkyl)imidazole anticonvulsants: comparison of the (fluorenylalkyl)imidazoles with nafimidone and denzimol” (J Med Chem, 1986).
# How the values were obtained:
# [1] = system: Mus musculus; assay: Effective dose in mice by pentylenetetrazole assay (administered subcutaneously); assay type: functional; settings: sc
# Outline: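 Test compound was given orally to mice. At its previously determined time of peak effect, pentylenetetrazole (110 mg/kg in water, 10 mL/kg) was injected sc into the neck skin fold. Mice were watched for 15 min for presence or absence of a clonic seizure. Where protection was bell-shaped, the value is the dose giving maximum protection.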
# [2] = Compound was tested for its toxicity in rat; Ca 4550; assay type: organism-based; settings: in vivo
# [3] = species: Mus musculus; assay: Compound was tested for time to peak anticonvulsant effect (TPE); assay type: functional
# Outline: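 Time to peak effect after oral dosing in 5% acacia/water was estimated by testing mice at 0.5, 1, 2, 3 and 4 h posttreatment in the MES and horizontal screen tests.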
# [4] = Compound was tested for its toxicity in rat; assay type: organism-based; settings: in vivo
# Outline: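 Female Fischer 344 rats were fasted and given a single oral gavage dose, four dose levels per compound, as a suspension in 10% aqueous acacia. Mortality was scored and the median lethal dose (LD50) was derived.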
# [5] = system: Mus musculus; assay: Effective dose in mice by horizontal screen assay (administered orally); assay type: functional; settings: po
# Outline: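 Fasted, pre-trained male CF1 mice (20–25 g) were dosed orally across a range of doses, given as a suspension in 5% acacia/water. Each mouse was placed on a 13 cm square wire screen, and the screen was rotated 180°. The score was return to the top within 1 min. Time of peak effect was scanned at 0.5–4 h. Each compound was then retested at that time with at least 4 doses and 12 mice per dose.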
# [6] = species: Mus musculus; assay: Potentiation of hexobarbital-induced sleeping time in mice; assay type: functional
# Outline: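 Groups of 10 fasted mice received compound orally at 10 mg/kg in 5% acacia/water (10 mL/kg). At the compound's time of peak effect they were given hexobarbital 100 mg/kg ip, solubilized with stoichiometric NaOH. Sleeping time, measured as loss of righting reflex, was recorded to the nearest minute. Values are mean ± SEM.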
smiles,measurement,setting,value
O=C(Cn1ccnc1)c1ccc2c(c1)Cc1ccccc1-2,ED50,[1],> 200 mg/kg
same,LD50,[2],4550 mg/kg
same,TPE,[3],3 h
same,LD50,[4],504 mg/kg
same,ED50,[5],> 1000 mg/kg
same,ST,[6],73.7 min
